Sampled rows, rich in hits. Any-hit rate of the full collection: about 2.2%.
G6PDH CS: counter-screen for G6PDH assay hits: L. mesenteroides G6PDH inhibition | Purified L. mesenteroides G6PDH, diaphorase/resazurin coupled fluorescence, 45 min | 0.12% of 200,000 active | inhibition, % at 5 µM; in the data active = inhibition above about 50%
ROMK mod: modulators of human ROMK potassium channel. B-score at 10 µM. 2% of 130,000 active. AID 1918. Tet-inducible ROMK, thallium flux fluorescence; actives lie on both sides. P48048;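 active = signal ratio slope over the read window, or its plate-corrected B-score, at least 3 SD from the plate mean, either direction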;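 note: B-score of the F/F0 ratio slope over 7 to 12 s after thallium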
Target sequence (P48048 whole entry, looked up): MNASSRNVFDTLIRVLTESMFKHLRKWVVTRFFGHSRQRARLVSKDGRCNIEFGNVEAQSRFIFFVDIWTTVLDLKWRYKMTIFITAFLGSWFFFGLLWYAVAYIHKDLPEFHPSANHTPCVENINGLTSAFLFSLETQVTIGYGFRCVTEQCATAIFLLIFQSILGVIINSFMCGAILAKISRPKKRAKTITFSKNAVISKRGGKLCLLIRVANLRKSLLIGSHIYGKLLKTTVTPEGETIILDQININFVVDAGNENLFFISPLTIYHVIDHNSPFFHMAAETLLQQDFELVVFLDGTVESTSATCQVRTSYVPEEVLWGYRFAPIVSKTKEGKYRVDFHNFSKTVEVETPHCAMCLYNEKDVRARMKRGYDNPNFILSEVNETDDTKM
Diaph act CS: activates diaphorase or chemically reduces, flagging diaphorase assay artifacts; Diaphorase/resazurin coupled assay, resorufin fluorescence, 16 min; hits give high values; 1 = vehicle wells, 0 = NADH-free wells; activation factor at 20 µM; 0.005% of 190,000 active; AID 1229;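 active = diaphorase activity raised at least twofold by the compound at 20 µM; inactive = activation factor below 2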
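System – purified diaphorase enzyme from Clostridium kluyveri · Input – enzyme 0.07 U/mL final · Also added – final NADH 0.114 mM, resazurin 0.1 mM · Measured by – fluorescence of resorufin, 544 nm excitation, 590 nm emission · Timing – 16 min enzyme reaction, ambient temperature · Measure – resorufin increase flagging diaphorase activators or reducers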
Diaphorase inh: diaphorase inhibition or chemical oxidation counter-screen; diaphorase resazurin-to-resorufin fluorescence, NADH, 16 min; bacterial (C. kluyveri) enzyme, not human; AID 1217; 0.69% of 190,000 active; inhibition, % at 20 µM;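 active = primary screen inhibition at 20 µM above a set limit, cut at about 50% in these data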
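System: Diaphorase enzyme from Clostridium kluyveri | Amount: Enzyme working solution with 0.14 U/mL diaphorase | Benchmarks: No-NADH positive control and DMSO neutral control | Signal: Fluorescence of resorufin formed from resazurin, Ex 544/Em 590 nm | Schedule: 16-min room-temperature incubation before reading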
PMI activator: phosphomannose isomerase (human) activation | activation factor at 20 µM | 0.005% of 190,000 active | purified human PMI, coupled resazurin fluorescence, 20 min; hits give high values; 1 = vehicle control, 0 substrate-free wells | P34949 | AID 1214;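 active = activation factor of 2 or more at 20 µM, relative to plate controls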
PMI act satM6P: activators of human phosphomannose isomerase at near-saturating mannose 6-phosphate; 0.34% of 190,000 active; P34949; AID 1216; coupled PMI enzyme assay, resazurin fluorescence, 20 min; hits give high values; 1 = untreated enzyme, 0 = substrate-free blank; activation factor at 20 µM;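 active = activation factor of 2 or more at 20 µM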
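Test system: human PMI in coupled enzyme assay; Input: PMI at 15 ng/mL final; Medium: HEPES buffer, pH 7.4; Schedule: 20 min incubation at room temperature; Technique: resorufin fluorescence at Ex 544/Em 590 nm; Compound: 20 µM single dose; Probe or stimulus: Near-saturating mannose-6-phosphate, 1.0 mM.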
ROMK retest: human ROMK channel modulation, retest confirmation; shares compounds with ROMK mod; AID 1917; 54% of 3,000 active; normalized thallium flux (F/F0 slope) at 10 µM; ROMK thallium flux, fluorescence ratio; hits give low values;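 active = Flux at 10 µM at least 3 SD below or above vehicle control mean in one or both replicates; inconclusive = no clear call, values can overlap the other calls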
Of the large screens only hits and unclear results are named; the others gave an inactive call (follow-up assays come after a bar, where shown).

CCOc1ccccc1NC(=O)C(Sc1ccccc1)c1ccccc1 (centres undefined)	none (no result: ROMK mod)
C=CC[n+]1c(/C=C2\C=Cc3cc(C)ccc3N2CC)ccc2ccccc21	ROMK mod -3.4 | ROMK retest 0.053
CCOc1ccccc1NC(=O)C(NCC1(N2CCCCC2)CCCCC1)c1ccccc1 (centres undefined)	ROMK mod -3.4 | ROMK retest 0.064
COc1ccccc1Cn1c(CCCO)nc2ccccc21	ROMK mod -3.75 | ROMK retest inconclusive
CC(NC(=O)c1ccc(OC2CCN(Cc3ccccn3)CC2)cc1)c1ccccc1 (centres undefined)	none
CCOc1cc2oc(=O)c3c(c2cc1Cl)CCC3	none | ROMK retest inactive
Cc1cc(C)cc(NC(=O)N2CCCC2C(=O)Nc2ccc(-n3cnnn3)c(C)c2)c1 (centres undefined)	none (no result: ROMK mod) | ROMK retest inactive
O=C(CSCC(=O)N1CCCCC1)Nc1nc(-c2ccc(Cl)s2)cs1	none (no result: ROMK mod) | ROMK retest inconclusive
CCCCc1nc2ccccc2c(NC(=O)CNC(C)(C)C)c1CCC	ROMK mod -2.79 | ROMK retest 0.0547
COc1ccc(CNCc2ccco2)cc1OCc1ccccc1	none (no result: ROMK mod)
O=C(Cc1cc(=O)[nH]c(=O)[nH]1)NCc1ccc(Cl)cc1	none
COC(=O)[C@@]1(Cc2ccc(OC)cc2)[C@H]2c3cc(C(=O)N(C)C)n(CCc4ccc(OC)c(Br)c4)c3C[C@H]2CN1C(=O)c1ccccc1	ROMK mod -3.8 | ROMK retest 0.065
CCCCCCCC1CC(CSC(=N)N)OC1=O (centres undefined)	ROMK mod -5 | ROMK retest 0.058
O=C(NCCc1ccccc1)C(=O)NCC1(c2ccccc2)CCCC1	none (no result: ROMK mod)
CCOCCCNC(=O)Cc1ccc(OC)c(OC)c1	none (no result: ROMK mod) | ROMK retest inactive
O=C(CCN1CCCCCC1)c1ccccc1	none (no result: ROMK mod)
Cc1nc2ccc(C(=O)N3c4ccccc4CC3C)cc2s1 (centres undefined)	none
COc1cc(C2CC(=O)c3cnc(NC(=O)COc4ccccc4)nc3C2)cc(OC)c1OC (centres undefined)	none
COc1cc(CNCCc2c[nH]c3ccccc23)ccc1OCc1ccccc1F	none (no result: ROMK mod)
O=C(COC(=O)Cc1ccccc1[N+](=O)[O-])NCC1CCCCC1	none
CC(C)N1CCN(Cc2ccsc2)CC1CCO (centres undefined)	none
O=C(C1CCCN(S(=O)(=O)c2cccc3cccnc23)C1)N1CCN(c2ccc(F)cc2)CC1 (centres undefined)	none (no result: ROMK mod) | ROMK retest inactive
O=C(Nc1ccc2oc(-c3cccnc3)nc2c1)c1cccnc1	ROMK mod -5.09 | ROMK retest inactive
CCOC(=O)Cn1nnnc1C(CC)N(Cc1cccs1)Cc1cc2cc(C)ccc2[nH]c1=O (centres undefined)	ROMK mod -4 | ROMK retest inactive
CCC(C)NCC(=O)Nc1ccc(-c2nc3cc(NC(=O)CNC(C)CC)ccc3o2)cc1 (centres undefined)	ROMK mod -2.3 | ROMK retest 0.061
CCc1cc2c(NCC(=O)O)ncnc2s1	none (no result: ROMK mod)
O=C(Cc1ccccc1)Nc1ccc(N2CCOCC2)cc1	ROMK mod -2 | ROMK retest inactive
O=[N+]([O-])c1cc(CN2CCCC2)ccc1Sc1ccc(Cl)cc1	none
O=C(NCCc1ccccc1)C(=O)NN=C1CCCC1	ROMK mod 2.78 | ROMK retest inactive
COc1cc(/C=C(/C#N)C(=O)Nc2ccccc2)c(Br)cc1OCc1ccc(C(=O)O)cc1	ROMK mod -5 (no result: G6PDH CS, Diaph act CS, Diaphorase inh, PMI activator, PMI act satM6P) | ROMK retest 0.055
OCCN1CCN(CCCN2c3ccccc3Sc3ccc(C(F)(F)F)cc32)CC1	none (no result: ROMK mod)
Fc1ccc(C2=NNC(=NCc3ccccc3)SC2)cc1F	ROMK mod -3 | ROMK retest inconclusive
COc1ccc(CNC(=O)CCSCc2ccccc2C)cc1	none
O=[n+]1c2c(n([O-])c3cc(F)c(N4CCCC4)cc31)CCCC2	ROMK mod -6.3 | ROMK retest 0.043
CN(C)C(CNC(=O)c1cccc(OC(F)F)c1)c1ccco1 (centres undefined)	ROMK mod 1.1 | ROMK retest inactive
COc1ccc2[nH]c(=O)c(CN(C(=O)NC3CCCCC3)C3CCCC3)cc2c1	ROMK mod -2.84 | ROMK retest inactive
CC(C)COC(=O)/C(C#N)=C/c1c[nH]c2ccccc12	none (no result: ROMK mod) | ROMK retest 0.034
CCOCCCNC(=O)/C(C#N)=C/c1cc(OC)c(O)c([N+](=O)[O-])c1	ROMK mod 3 | ROMK retest inactive
COc1cccc(CNC(=O)CCC2CCCN(C/C=C/c3ccccc3OC)C2)c1 (centres undefined)	ROMK mod -5.5 | ROMK retest 0.065
COc1ccc(C(=O)/C=C/C(=O)N(Cc2ccccc2OC)C(C(=O)NC2CCCCC2)c2ccncc2)c(O)c1 (centres undefined)	ROMK mod -3.73 | ROMK retest 0.0663
CN(CCN1CCOCC1)Cc1nc(-c2cccs2)no1	none
Cc1ccc(S(=O)(=O)/N=C2/NC(=O)/C(=C/c3ccncc3)S2)cc1	none
Cc1ccc(S(=O)(=O)NCc2ccc(C(=O)NCc3cccnc3)cc2)cc1	none
c1ccc(Oc2nc(Oc3ccccc3)nc(N3CCOCC3)n2)cc1	ROMK mod -3.6 | ROMK retest inconclusive
CCOCCCNCc1ccc(OC)c(OC)c1	none (no result: ROMK mod)
CCOc1cc(N2CCOCC2)c(OCC)cc1NC(=O)c1ccc(OC(C)C)cc1	none
NC(=O)C1CCN(C2=C(Cl)C(=O)c3ccccc3C2=O)CC1	G6PDH CS 60 (no result: ROMK mod) | ROMK retest 0.053
CCOc1ccccc1C1C(C#N)=C(N)Nc2onc(-c3ccccc3)c21 (centres undefined)	none
COc1ccc(CN(CC2CCCO2)C(=O)c2cc3sccc3n2C)c(OC)c1 (centres undefined)	none
CC(C)c1ccc(NC(=O)C(c2ccccc2)N2CC(=O)Nc3ccccc32)cc1 (centres undefined)	ROMK mod 1.91 | ROMK retest inactive
COc1cc(C(C)=O)ccc1OCC(=O)NCC1(N2CCCCC2)CCCCC1	none
O=C(Nc1cc(S(=O)(=O)N2CCCCC2)ccc1O)c1ccccc1NS(=O)(=O)c1ccc(F)cc1	ROMK mod 3.3 | ROMK retest inactive
CS(=O)(=O)c1ccc(C(=O)OCc2nnc(-c3ccccc3)o2)cc1[N+](=O)[O-]	none
Cc1ccc(N2C(=O)[C@@H]3C(c4cccnc4)=NO[C@@H]3C2=O)cc1	none (no result: G6PDH CS, ROMK mod, Diaph act CS, Diaphorase inh, PMI activator, PMI act satM6P) | ROMK retest inactive
COc1ccc(Cn2ccc(=O)c(Cc3c(Cl)cccc3Cl)c2C)cc1	none (no result: ROMK mod)
Cc1nc(-c2ccncc2)sc1C(=O)Nc1ccc(Br)cc1	none
O=C(COC(=O)/C=C/c1ccc(Cl)cc1)NCCN1C(=O)CSC1=O	none
Cc1ccccc1NC(=O)C(=Cc1ccc(C(=O)O)cc1)C(=O)Nc1ccccc1C	none
O=C(Nc1nc2ccc([N+](=O)[O-])cc2s1)c1ccco1	none
O=C(O)c1ccc(S(=O)(=O)Nc2ccc(O)c(Sc3nc4ccccc4s3)c2)cc1	none
CCCCCNCC(=O)Nc1cccc(C(=O)Nc2cccc(C(F)(F)F)c2)c1	none
